Read-outs that look alike come from different tables or passages of the source.
Key:
P-gp and BCRP = assay: Efflux in wildtype Caco-2 cells; assay type: in vitro ADME; conditions: human
How it was run: (§1)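 Bidirectional transport was measured in wildtype Caco-2 cells and in proprietary derivatives with reduced BCRP (CPT-B1) or P-gp (CPT-P1) expression. Test compound was used at 0.5, 2 and 10 μM in wildtype cells and at 2 μM in the reduced-expression lines. Probe substrates served as positive controls and reference inhibitors as negative controls. Efflux ratios were calculated.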

CYP2A6 = biological target: T1, CYP2A6 (Homo sapiens, UniProt P11509); assay: CYP2A6 inhibition in human liver microsomes; assay type: in vitro ADME
T1 sequence (P11509 1-494): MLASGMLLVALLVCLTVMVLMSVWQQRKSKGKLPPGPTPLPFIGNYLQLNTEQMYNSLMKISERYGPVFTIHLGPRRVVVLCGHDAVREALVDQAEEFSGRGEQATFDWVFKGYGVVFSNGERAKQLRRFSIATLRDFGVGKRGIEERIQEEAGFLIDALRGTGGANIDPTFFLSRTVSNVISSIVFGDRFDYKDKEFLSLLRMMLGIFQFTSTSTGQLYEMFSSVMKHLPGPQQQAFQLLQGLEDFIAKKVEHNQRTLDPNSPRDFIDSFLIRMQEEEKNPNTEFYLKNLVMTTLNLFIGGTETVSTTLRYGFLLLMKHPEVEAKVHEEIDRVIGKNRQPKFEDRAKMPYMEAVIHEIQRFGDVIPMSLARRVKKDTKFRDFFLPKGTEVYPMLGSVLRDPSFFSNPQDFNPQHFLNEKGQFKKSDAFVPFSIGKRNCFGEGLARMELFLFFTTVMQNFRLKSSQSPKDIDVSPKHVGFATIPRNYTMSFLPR
How it was run: (§2)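 Pooled human liver microsomes were incubated with standard CYP-selective substrates, with and without test compound at 0.03–100 μM. Standard selective inhibitors for each isoform ran in parallel as positive controls. Read-out was IC50. For CYP3A4 only, time-dependent inhibition was also tested after 30 min preincubation, using midazolam and testosterone as substrates.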

CYP2B6 = biological target: T2, CYP2B6 (Homo sapiens, UniProt P20813); assay: biochemical; assay type: in vitro ADME
T2 sequence (P20813 1-491): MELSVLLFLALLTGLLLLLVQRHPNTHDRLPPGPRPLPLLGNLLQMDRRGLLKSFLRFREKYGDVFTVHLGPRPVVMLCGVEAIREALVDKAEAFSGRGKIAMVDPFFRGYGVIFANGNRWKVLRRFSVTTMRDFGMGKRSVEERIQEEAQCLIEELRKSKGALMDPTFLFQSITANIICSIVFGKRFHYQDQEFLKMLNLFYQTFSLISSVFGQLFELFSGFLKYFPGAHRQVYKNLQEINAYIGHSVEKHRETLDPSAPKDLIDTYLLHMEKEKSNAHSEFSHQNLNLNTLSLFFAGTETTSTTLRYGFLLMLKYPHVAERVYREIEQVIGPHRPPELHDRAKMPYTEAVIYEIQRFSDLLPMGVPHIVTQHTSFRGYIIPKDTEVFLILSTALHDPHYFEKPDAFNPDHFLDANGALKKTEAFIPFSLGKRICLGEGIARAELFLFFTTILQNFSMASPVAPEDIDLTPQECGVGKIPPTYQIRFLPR

P-gp [1] = biological target: T3, P-gp (Homo sapiens, UniProt P08183); assay: P-gp inhibition in Caco-2 cells; assay type: in vitro ADME
How it was run: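 Efflux transporter inhibition in Caco-2 monolayers. Test compound at 0.25–60 μM. Probe/reference-inhibitor pairs were digoxin/cyclosporin A (P-gp) and cladribine/Ko143 (BCRP). Probe transport was measured with and without test compound, and IC50 was derived from that inhibition.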

CYP3A4 [2] = biological target: CYP3A4 (Homo sapiens, UniProt P08684); assay: CYP3A4 inhibition in human liver microsomes; assay type: in vitro ADME
How it was run: as §2

NTCP = NTCP (Homo sapiens, UniProt Q14973); assay: NTCP uptake inhibition in transfected HEK cells; assay type: in vitro ADME
How it was run: (§3)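 HEK cells overexpressing NTCP, OAT1, OAT3, OATP2B1, OCT1 or OCT2 were incubated with probe substrate. Pairs were estrone 3-sulfate/cyclosporin A (NTCP), PAH/probenecid (OAT1), furosemide/probenecid (OAT3), estrone 3-sulfate/glibenclamide (OATP2B1), 3H-MPP+/decynium 22 (OCT1) and 3H-MPP+/imipramine (OCT2). IC50 was determined with and without test compound, at ≤50 µM for the parent and ≤10 µM for the metabolite.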

BSEP = BSEP (Homo sapiens, UniProt O95342); assay: BSEP inhibition in sandwich-cultured human hepatocytes; assay type: in vitro ADME
How it was run: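 Sandwich-cultured human hepatocytes were used. Probe substrate was taurocholic acid, with cyclosporin as reference inhibitor. Probe transport was measured without and with test compound to derive IC50. Protein was added to the medium for one tested compound, permitting a higher test concentration.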

CYP3A4 [3] = assay: Relative induction score; set-up: species or system human; conditions: sensitive CYP3A4 substrate midazolam
How it was run: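 The relative induction score (RIS) method was applied to CYP3A4 induction data from hepatocytes of three donors treated for 3 days. Strong, moderate and weak reference inducers (rifampicin, bosentan, pioglitazone) served as calibrators for estimating clinical DDI risk.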

OAT1 = OAT1 (Homo sapiens, UniProt Q4U2R8); assay: OAT1 uptake inhibition in transfected HEK cells; assay type: in vitro ADME
How it was run: as §3

P-gp [4] = biological target: T3, P-gp; assay: Efflux in CPT-P1 cells; assay type: in vitro ADME; conditions: Caco-2
How it was run: as §1

MATE2-K = MATE2-K (Homo sapiens, UniProt Q86VL8); assay: MATE2-K inhibition in transfected HEK cells; assay type: in vitro ADME
How it was run: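 HEK cells were transfected with MRP2, MATE1 or MATE2-K. Pairs were CDCF/benzbromarone (MRP2), metformin/cimetidine (MATE1) and metformin/pyrimethamine (MATE2-K). Probe transport was assessed with and without test compound, and IC50 was determined.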

OATP2B1 = OATP2B1 (Homo sapiens, UniProt O94956); assay: OATP2B1 uptake inhibition in transfected HEK cells; assay type: in vitro ADME
How it was run: as §3

CYP2C9 = CYP2C9 (Homo sapiens, UniProt P11712); assay: CYP2C9 inhibition in human liver microsomes; assay type: in vitro ADME
How it was run: as §2

[5] = darolutamide 600 mg; ref data on file; cited from earlier work
OAT3 = OAT3 (Homo sapiens, UniProt Q8TCC7); assay: OAT3 uptake inhibition in transfected HEK cells; assay type: in vitro ADME
How it was run: as §3

[6] = cited from earlier work
CYP1A2 = assay type: in vitro ADME; conditions: primary human hepatocytes, three donors, 3 days dosing, 0.005–10 mg/l
[7] = read-out: IC50, CYP3A4 (with pre-incubation), human liver microsomes, substrate midazolam, 30 min pre-incubation
[8] = read-out: IC50, CYP3A4 (with pre-incubation), human liver microsomes, substrate testosterone, 30 min pre-incubation

CYP3A4 (Homo sapiens, UniProt P08684), sequence (P08684 whole entry): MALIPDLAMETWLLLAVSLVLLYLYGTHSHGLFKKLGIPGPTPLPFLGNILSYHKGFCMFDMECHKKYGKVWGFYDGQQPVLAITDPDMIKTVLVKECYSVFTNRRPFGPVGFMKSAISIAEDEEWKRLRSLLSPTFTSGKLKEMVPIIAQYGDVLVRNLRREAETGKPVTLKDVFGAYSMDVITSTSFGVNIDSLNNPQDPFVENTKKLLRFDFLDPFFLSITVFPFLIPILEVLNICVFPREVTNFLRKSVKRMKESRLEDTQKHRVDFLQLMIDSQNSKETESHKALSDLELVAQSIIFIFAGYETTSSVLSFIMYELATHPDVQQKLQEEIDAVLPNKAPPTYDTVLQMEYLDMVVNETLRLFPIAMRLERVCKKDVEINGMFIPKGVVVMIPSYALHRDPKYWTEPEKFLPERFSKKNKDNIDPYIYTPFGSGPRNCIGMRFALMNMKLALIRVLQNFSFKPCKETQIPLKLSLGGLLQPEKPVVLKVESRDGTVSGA
MATE2-K, sequence (Q86VL8 1-566 isoform Q86VL8-3): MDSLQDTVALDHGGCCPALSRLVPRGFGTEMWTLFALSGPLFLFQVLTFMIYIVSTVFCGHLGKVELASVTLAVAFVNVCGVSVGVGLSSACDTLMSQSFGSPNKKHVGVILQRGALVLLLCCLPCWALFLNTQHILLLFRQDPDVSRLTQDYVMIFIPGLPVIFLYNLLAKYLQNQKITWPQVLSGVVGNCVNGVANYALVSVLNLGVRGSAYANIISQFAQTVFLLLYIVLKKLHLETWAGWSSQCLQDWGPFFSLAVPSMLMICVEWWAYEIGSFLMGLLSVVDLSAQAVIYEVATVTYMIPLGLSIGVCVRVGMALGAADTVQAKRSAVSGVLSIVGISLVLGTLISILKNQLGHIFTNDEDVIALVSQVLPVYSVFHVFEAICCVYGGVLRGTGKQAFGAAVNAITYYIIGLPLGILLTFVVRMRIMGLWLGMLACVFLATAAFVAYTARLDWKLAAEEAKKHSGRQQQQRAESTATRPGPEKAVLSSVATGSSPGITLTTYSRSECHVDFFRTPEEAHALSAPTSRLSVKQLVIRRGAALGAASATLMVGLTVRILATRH
OAT1, sequence (Q4U2R8 whole entry): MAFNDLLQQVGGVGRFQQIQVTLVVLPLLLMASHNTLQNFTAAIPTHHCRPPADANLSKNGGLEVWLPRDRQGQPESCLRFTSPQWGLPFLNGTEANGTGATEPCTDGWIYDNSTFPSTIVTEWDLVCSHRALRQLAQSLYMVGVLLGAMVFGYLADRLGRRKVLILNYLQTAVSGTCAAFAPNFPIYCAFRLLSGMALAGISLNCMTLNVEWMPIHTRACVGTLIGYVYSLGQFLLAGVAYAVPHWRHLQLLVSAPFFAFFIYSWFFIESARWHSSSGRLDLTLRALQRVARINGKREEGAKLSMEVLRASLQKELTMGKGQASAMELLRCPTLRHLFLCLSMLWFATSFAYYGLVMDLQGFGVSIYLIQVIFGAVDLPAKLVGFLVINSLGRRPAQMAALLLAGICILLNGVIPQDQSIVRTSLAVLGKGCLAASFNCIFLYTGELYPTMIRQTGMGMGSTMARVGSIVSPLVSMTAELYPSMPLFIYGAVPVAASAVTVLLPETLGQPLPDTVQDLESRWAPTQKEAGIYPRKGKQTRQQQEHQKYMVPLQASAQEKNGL
T3 sequence (P08183 whole entry): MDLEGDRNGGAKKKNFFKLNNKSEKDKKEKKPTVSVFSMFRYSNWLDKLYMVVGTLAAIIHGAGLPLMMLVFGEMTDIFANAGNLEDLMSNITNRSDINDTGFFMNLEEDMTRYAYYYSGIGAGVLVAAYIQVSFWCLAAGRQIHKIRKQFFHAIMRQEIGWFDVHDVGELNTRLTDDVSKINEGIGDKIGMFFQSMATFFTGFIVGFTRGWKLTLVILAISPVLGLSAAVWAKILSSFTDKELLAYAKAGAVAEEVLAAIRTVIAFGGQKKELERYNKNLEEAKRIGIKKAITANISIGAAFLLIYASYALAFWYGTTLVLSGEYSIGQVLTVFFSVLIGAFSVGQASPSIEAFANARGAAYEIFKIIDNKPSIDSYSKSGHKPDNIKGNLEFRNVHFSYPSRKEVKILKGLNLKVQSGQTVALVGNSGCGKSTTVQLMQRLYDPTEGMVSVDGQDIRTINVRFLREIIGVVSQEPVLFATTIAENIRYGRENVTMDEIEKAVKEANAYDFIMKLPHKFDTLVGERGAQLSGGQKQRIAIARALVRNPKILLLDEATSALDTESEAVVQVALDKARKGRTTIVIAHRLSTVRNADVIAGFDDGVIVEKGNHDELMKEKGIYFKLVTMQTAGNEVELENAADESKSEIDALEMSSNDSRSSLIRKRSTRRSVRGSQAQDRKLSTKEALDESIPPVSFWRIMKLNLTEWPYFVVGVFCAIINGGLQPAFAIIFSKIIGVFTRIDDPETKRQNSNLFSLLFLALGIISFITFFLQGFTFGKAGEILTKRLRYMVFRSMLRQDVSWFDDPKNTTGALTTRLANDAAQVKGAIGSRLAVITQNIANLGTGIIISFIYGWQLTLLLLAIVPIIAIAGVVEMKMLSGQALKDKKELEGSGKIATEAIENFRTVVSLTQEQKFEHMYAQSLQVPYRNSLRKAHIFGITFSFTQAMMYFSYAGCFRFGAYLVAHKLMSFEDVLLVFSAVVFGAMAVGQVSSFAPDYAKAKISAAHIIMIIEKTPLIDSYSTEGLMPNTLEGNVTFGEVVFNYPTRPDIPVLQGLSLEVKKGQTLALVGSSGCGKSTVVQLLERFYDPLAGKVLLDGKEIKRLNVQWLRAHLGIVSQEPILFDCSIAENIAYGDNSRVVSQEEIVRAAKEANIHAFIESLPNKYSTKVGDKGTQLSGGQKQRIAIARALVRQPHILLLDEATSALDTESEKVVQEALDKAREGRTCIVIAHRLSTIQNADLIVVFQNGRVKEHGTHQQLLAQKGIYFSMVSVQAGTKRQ
CYP2C9, sequence (P11712 whole entry): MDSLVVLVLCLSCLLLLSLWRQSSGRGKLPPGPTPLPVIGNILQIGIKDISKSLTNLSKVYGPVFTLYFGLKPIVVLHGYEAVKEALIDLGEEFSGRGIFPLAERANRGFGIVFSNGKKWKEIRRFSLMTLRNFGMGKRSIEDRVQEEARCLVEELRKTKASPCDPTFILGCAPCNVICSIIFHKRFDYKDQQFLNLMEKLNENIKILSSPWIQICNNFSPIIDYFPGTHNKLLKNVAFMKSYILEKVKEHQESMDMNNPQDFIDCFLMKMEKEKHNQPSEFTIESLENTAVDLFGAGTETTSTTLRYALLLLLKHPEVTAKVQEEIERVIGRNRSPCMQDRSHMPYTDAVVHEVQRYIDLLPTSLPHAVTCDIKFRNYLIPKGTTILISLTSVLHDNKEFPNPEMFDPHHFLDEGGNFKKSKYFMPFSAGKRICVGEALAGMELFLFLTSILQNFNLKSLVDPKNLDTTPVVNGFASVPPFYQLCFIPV
OAT3, sequence (Q8TCC7 whole entry): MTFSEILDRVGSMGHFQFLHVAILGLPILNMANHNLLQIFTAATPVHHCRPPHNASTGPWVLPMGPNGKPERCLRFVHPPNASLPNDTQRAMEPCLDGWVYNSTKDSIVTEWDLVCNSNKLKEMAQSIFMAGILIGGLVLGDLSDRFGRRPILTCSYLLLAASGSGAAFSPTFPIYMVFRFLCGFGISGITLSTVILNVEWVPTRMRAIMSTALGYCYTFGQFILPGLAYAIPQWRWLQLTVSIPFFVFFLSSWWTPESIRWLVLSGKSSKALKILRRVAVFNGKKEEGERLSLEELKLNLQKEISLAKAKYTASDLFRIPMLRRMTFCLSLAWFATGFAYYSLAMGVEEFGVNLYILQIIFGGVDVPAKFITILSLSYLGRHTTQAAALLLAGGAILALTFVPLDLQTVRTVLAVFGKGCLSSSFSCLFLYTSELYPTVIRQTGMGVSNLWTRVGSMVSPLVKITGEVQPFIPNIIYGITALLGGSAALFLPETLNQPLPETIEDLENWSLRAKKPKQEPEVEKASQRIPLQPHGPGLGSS
OATP2B1, sequence (O94956 whole entry): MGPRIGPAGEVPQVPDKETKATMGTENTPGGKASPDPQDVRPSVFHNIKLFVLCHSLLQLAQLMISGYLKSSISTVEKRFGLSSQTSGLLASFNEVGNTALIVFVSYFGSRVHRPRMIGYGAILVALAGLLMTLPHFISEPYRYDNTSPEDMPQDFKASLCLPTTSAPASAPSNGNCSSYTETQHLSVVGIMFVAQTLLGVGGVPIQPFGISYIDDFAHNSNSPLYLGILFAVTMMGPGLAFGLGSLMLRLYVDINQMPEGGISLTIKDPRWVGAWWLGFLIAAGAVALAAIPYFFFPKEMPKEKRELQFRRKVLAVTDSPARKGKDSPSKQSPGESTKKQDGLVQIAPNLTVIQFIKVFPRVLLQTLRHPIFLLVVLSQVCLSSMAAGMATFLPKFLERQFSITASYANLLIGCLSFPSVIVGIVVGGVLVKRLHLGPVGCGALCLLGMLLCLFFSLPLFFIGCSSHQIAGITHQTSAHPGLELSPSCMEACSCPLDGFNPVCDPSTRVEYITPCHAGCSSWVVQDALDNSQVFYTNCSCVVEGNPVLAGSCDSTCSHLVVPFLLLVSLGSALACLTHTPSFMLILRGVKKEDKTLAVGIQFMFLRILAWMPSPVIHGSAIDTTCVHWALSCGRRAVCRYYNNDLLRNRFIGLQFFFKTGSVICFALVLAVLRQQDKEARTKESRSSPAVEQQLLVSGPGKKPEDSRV
NTCP, sequence (Q14973 whole entry): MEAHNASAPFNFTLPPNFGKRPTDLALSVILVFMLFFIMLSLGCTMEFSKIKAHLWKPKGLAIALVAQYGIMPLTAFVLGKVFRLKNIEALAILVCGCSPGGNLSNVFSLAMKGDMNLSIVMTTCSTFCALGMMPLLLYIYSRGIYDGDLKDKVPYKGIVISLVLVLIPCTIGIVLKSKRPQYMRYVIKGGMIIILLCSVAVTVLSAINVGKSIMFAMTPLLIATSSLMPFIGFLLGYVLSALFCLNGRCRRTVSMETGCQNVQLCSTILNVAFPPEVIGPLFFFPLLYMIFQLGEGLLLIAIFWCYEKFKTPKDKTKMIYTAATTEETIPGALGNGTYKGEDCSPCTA

Compound: CC(O)c1cc(C(=O)N[C@@H](C)Cn2ccc(-c3ccc(C#N)c(Cl)c3)n2)[nH]n1 (stereo partly drawn) [Darolutamide, darolutamide]
- efflux ratio at 0.5 μM (P-gp and BCRP): 78
- efflux ratio at 2 μM (P-gp and BCRP): 98
- efflux ratio at 10 μM (P-gp and BCRP): 14
- IC50 (CYP2A6): > 100 µM
- IC50 (CYP2B6): > 100 µM
- IC50 (P-gp [1]): 16.4 µM
- IC50 (CYP3A4 [2]): > 100 µM
- IC50 (CYP3A4 [2]; [7]): > 100 µM
- IC50 (CYP3A4 [2]; [8]): > 100 µM
- IC50 (NTCP): > 50 µM
- IC50 (BSEP): > 60 µM
- Overall assessment of CYP3A4 induction (RIS method) (CYP3A4 [3]): moderate-to-strong inducers
- IC50 (OAT1): > 50 µM
- efflux ratio at 2 μM (P-gp [4]): 3.6
- IC50 (MATE2-K): 9.5 µM
- IC50 (OATP2B1): > 50 µM
- IC50 (CYP2C9): 30.3 µM
- clinically relevant intestinal concentration [5]: 270 µM
- IC50 (OAT3): 4.5 µM

Compound: CC(=O)c1cc(C(=O)N[C@@H](C)Cn2ccc(-c3ccc(C#N)c(Cl)c3)n2)[nH]n1 [Keto-darolutamide, keto-darolutamide]
- fraction unbound in human plasma, fold lower compared with darolutamide [6]: ~ 40 fold
- IC50 (CYP2A6; read-out: IC50, CYP2A6, human liver microsomes, substrate coumarin): > 100 µM
- IC50 (CYP2B6; read-out: IC50, CYP2B6, human liver microsomes, substrate bupropion): 54.2 µM
- maximal fold induction of CYP1A2 (CYP1A2): < 2 fold
- IC50 (CYP3A4 [2]; [7]): > 50 µM
- IC50 (CYP3A4 [2]; [8]): > 50 µM
- IC50 (CYP3A4 [2]; read-out: IC50, CYP3A4, human liver microsomes, substrate midazolam): > 50 µM
- IC50 (CYP3A4 [2]; read-out: IC50, CYP3A4, human liver microsomes, substrate testosterone): > 50 µM
- IC50 (BSEP; read-out: IC50, BSEP, sandwich-cultured human hepatocytes, taurocholic acid/cyclosporin, higher test concentration possible because of addition of protein to the assay media): > 300 µM
- Overall assessment of CYP3A4 induction (RIS method) (CYP3A4 [3]): weak-to-moderate inducer
- IC50 (OAT1; read-out: IC50, OAT1, HEK cells, substrate PAH, reference probenecid): > 2 µM
- IC50 (MATE2-K; read-out: IC50, MATE2 K, HEK cells, substrate metformin, reference pyrimethamine): 3 µM
- IC50 (CYP2C9; read-out: IC50, CYP2C9, human liver microsomes, substrate diclofenac): 9.6 µM
- IC50 (OAT3; read-out: IC50, OAT3, HEK cells, substrate furosemide, reference probenecid): > 2 µM
